# hERG rescue: shields human hERG channel from block by proarrhythmic agents; activation (rescue from dofetilide block), less the hit threshold, % at 10 µM; Q12809; AID 1511; 0.51% of 310,000 active; CHO-hERG, FluxOR thallium flux, dofetilide IC70 present;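 active = activation above the mean of controls blocked by dofetilide plus 5 SD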;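 note: thallium influx through hERG after potassium depolarization seen as dye fluorescence rise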
# Target sequence (Q12809 whole entry, looked up): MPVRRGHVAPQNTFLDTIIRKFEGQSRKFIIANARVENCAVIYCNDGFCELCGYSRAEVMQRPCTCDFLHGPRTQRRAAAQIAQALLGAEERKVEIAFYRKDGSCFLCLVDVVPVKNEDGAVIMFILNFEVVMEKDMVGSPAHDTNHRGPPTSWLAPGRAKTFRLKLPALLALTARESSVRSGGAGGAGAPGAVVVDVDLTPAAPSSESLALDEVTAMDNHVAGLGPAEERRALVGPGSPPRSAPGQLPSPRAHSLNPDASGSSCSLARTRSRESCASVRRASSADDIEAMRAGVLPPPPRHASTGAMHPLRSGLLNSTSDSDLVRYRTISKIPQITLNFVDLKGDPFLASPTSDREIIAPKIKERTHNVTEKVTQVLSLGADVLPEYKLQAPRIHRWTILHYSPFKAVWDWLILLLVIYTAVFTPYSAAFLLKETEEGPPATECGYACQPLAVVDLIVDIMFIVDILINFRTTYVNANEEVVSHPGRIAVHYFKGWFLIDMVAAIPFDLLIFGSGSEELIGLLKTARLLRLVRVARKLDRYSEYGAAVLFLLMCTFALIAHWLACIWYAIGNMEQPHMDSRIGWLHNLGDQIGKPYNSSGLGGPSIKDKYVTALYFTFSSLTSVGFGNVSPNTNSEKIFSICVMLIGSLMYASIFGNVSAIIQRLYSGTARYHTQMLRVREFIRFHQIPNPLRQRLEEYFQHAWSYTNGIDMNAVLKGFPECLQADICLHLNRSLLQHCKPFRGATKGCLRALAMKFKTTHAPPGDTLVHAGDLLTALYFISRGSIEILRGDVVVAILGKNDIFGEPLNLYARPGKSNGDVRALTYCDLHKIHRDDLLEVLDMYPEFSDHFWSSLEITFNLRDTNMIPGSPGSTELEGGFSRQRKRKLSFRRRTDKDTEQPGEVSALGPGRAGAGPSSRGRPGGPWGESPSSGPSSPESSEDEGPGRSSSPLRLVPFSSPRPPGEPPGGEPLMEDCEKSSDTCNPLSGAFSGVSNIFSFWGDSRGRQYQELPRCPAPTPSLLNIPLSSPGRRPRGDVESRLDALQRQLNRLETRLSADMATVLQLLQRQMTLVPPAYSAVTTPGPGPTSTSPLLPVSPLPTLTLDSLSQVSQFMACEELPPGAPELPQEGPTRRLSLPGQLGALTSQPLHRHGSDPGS
# KCNQ1 inh: inhibitors of human KCNQ1 potassium channel. P51787. CHO-K1 KCNQ1, FluxOR thallium flux fluorescence; active compounds read high. B-score at 10 µM. 1.3% of 310,000 active;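 active = compounds whose thallium flux B-score, printed positive for inhibition, exceeds three library SD while starting fluorescence stays within three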;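 note: channel opened by potassium depolarization with thallium stimulus after 20 min compound exposure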
# KCNK3 block: human KCNK3 channel inhibition, primary screen | O14649 | CHO-KCNK3 thallium flux, FluxOR fluorescence; active compounds read low | B-score at 10 µM | 0.84% of 340,000 active | AID 602410;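 active = B-score under library mean minus 4 SD, starting fluorescence ratio at most library mean plus 5 SD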;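 note: more negative B-score means stronger inhibition of thallium flux through KCNK3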
# KCNQ1 pot: human KCNQ1 channel potentiation or activation; 0.35% of 310,000 active; P51787; CHO-K1 KCNQ1, thallium flux FluxOR fluorescence; active compounds read high; B-score at 10 µM;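 active = fluorescence ratio B-score, a plate-corrected score, at least three library SD, with initial intensity B-score within 5 SD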
#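 System: Stable KCNQ1 CHO-K1 line | Incubation: 90 min dye loading and 20 min compound exposure, both at room temperature | Measure: Ratio B score | Medium: Assay buffer for compound exposure, DMSO matched across wells | Compound dosing: Single-concentration screen | Probe or stimulus: K+/Tl+ depolarizing stimulus | Measured by: Kinetic FluxOR fluorescence, 10 s baseline plus 110 s post-stimulus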
# Kir21 block: Kir2.1 (mouse) channel inhibition | P35561 | HEK293-Kir2.1, FluxOR thallium flux fluorescence; active compounds read low | B-score at 10 µM | 0.85% of 310,000 active | AID 1672;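 active = fluorescence ratio B-score at or below minus 3 SD of library scores, with starting-brightness B-score within 2 SD, cut at about -4.2 in these data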;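 note: channel flux triggered by added potassium and thallium sulfate stimulus; B-score of peak minus minimum fluorescence over baseline after thallium stimulus; more negative B-score means stronger Kir2.1 block with less thallium influx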
# KCNK9 block: human KCNK9 channel inhibition; HEK293 KCNK9, FluxOR thallium flux fluorescence; active compounds read low; B-score at 10 µM; 1.2% of 310,000 active;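 active = ratio B-score over 3 SD below the library mean, with starting fluorescence within 5 SD of its mean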;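 note: negative B-score means less thallium flux so channel inhibition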
# KCNK3 inh conf: confirmation of human KCNK3 two-pore domain potassium channel inhibitors. 99% of 2,400 active. ratio percent of control, % at 10 µM. AID 651638. CHO-KCNK3 thallium flux, FluxOR fluorescence; 0% buffer, 100% carvedilol maximal block. shares compounds with KCNK3 block;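 active = ratio percent of control, averaged over triplicates, above buffer control mean plus 5 SD, cut at about 64% in these data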;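 note: ratio is the fluorescence rise from min to max over baseline after thallium stimulus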
# KCNK3 noninduced: activity in cells without induced KCNK3 expression; shares compounds with KCNK3 block; 40% of 2,400 active; thallium flux ratio (lower = more inhibition) at 10 µM; non-induced KCNK3 parental cells, FluxOR thallium flux; active compounds read low;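 active = thallium flux ratio, averaged over three wells, more than 5 SD below the buffer control mean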;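 note: host cells are CHO cells without KCNK3 induction; ratio is peak minus trough fluorescence over baseline then normalized to buffer controls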
# * hit, by the source's call; i = inactive; x = not tested or not shown. Only some compounds are listed: those with a hit (about 3.7% of all), similar ones and a draw of the others.
SMILES,hERG rescue,KCNQ1 inh,KCNK3 block,KCNQ1 pot,Kir21 block,KCNK9 block,KCNK3 inh conf,KCNK3 noninduced
Cc1onc(-c2ccccc2)c1-c1csc(COc2ccccc2)n1,-12,i,-12*,i,1.1,-7.8*,96*,0.14*
O=C(CSc1nc(Nc2ccccc2)nc(N2CCOCC2)n1)Nc1cccc([N+](=O)[O-])c1,-10,i,-11*,i,1.1,i,110*,0.15*
COc1ccc(CN(C(=O)c2ccco2)c2ccc(C)c(C)c2)cc1,-8,i,-11*,i,-1.4,-7.1*,105*,i
COc1ccc(NC(=O)c2cc(-c3ccccc3)nc3c2cnn3C(C)C)c(OC)c1,x,x,i,x,x,x,x,x
COC(=O)C(C)Sc1nc2ccsc2c(=O)n1Cc1ccccc1 (stereo not drawn),-14,i,-9.4*,i,-0.24,i,94*,i
CSc1ccc(-c2sc(Nc3ccccc3)n[n+]2-c2ccc(F)cc2)cc1,-27,i,i,i,-0.92,i,x,x
Cc1cc2c(=O)n(Cc3ccco3)c(SCC(=O)c3ccc(Cl)s3)nc2s1,-21,i,-9.7*,i,1.7,-6.7*,108*,i
CC(=O)Oc1ccc(C(=O)Nc2cccc(-c3nnc(-c4ccco4)o3)c2)cc1,-12,i,-9.3*,i,-0.01,i,85*,i
CCOc1ccc(OCC)c(S(=O)(=O)n2cnc(C)c2)c1,-9,i,-8.8*,i,-0.78,i,82*,i
CSC1=C(C#N)C(CC(C)C)C2=C(CCCC2=O)N1 (stereo not drawn),-4,i,i,i,0.18,i,x,x
CCOc1ccc2[nH]cc(-c3csc(N)n3)c2c1,-7,i,i,i,0.33,i,x,x
Cc1cc(NC(=O)CCC(=O)N(CC(=O)NCC2CCCO2)c2ccc(F)c(Cl)c2)no1 (stereo not drawn),-7,i,i,i,-0.47,i,x,x
O=C(NCc1ccc(Cl)cc1)C(=O)NCC1OCCN1C(=O)c1ccc(Cl)cc1 (stereo not drawn),-13,i,i,i,1.4,i,x,x
Oc1cc2c(cc1CN1CCN(c3cccc(C(F)(F)F)c3)CC1)CCC2,-14,i,-9.4*,i,0.56,i,100*,0.15*
Cc1ccc2[nH]c(O)c(N=NC(=O)CCc3ccccc3)c2c1Br,-6,i,i,i,0.9,i,x,x
O=C(CN1CCN(S(=O)(=O)c2ccc(Cl)cc2)CC1)NCC1(N2CCOCC2)CCCCC1,x,x,i,x,x,x,x,x
CC1CC(C)(C)N(C(=O)CSc2ccc(-c3ccc(F)cc3)nn2)c2ccccc21 (stereo not drawn),-10,7*,-12*,i,-0.7,i,112*,0.15*
CN(Cc1ccc(Br)s1)C(=O)CNC(=O)c1ccc2c(c1)OCO2,x,x,i,x,x,x,x,x
CCN1CCN(C(=O)c2ccc3c(c2)c(C)c(C)n3Cc2ccccc2)CC1,-11,i,i,i,-0.92,i,x,x
O=C(N/N=C/c1c[nH]c2ccccc12)c1ccn(Cc2ccc(Cl)cc2)n1,-16,i,-11*,i,0.97,i,98*,0.15*
Cc1noc(C)c1NC(=O)N(C)C[C@H]1Oc2ccc(NC(=O)c3ccncc3)cc2C(=O)N([C@H](C)CO)C[C@@H]1C,x,x,i,x,x,x,x,x
COc1ccc(OC)c(-c2csc(NC(=O)Cc3cccs3)n2)c1,-5,i,-8.8*,i,1.8,i,85*,i
CC(C)N(Cc1ccccc1)C(=O)COC(=O)c1ccc(S(=O)(=O)N2CCOCC2)cc1,x,x,i,x,x,x,x,x
Cc1nn(CCCC(=O)Nc2cc(Oc3ccccc3)cc([N+](=O)[O-])c2)c(C)c1[N+](=O)[O-],-6,i,-8.8*,i,-1.2,i,124*,0.14*
O=C(O)CCNc1cc(N2CCN(C(=O)c3ccco3)CC2)c2noc3c2c1C(=O)c1ccccc1-3,-18,i,i,i,-0.93,i,x,x
SMILES,hERG rescue,KCNQ1 inh,KCNK3 block,KCNQ1 pot,Kir21 block,KCNK9 block,KCNK3 inh conf,KCNK3 noninduced
O=C1c2cccc3cccc(c23)C(=O)N1CCc1ccccc1,-3,i,-9.6*,i,0.49,i,118*,i
CCCn1c(=O)c(C(=O)Nc2ccccc2C(=O)OC)c(O)c2ccccc21,-3,i,-9.6*,i,0.49,i,98*,i
OCCn1c(SCCOc2ccccc2)nc2ccccc21,-8,i,i,i,-0.61,i,x,x
CCC(CO)Nc1nc2ccc(Cl)cc2c2ccccc12 (stereo not drawn),-7,i,-9.2*,i,0.05,i,98*,i
COc1ccc2[nH]c3c(N4CCC(O)(c5cccc(C(F)(F)F)c5)CC4)ncnc3c2c1,-16,i,-12*,i,-0.18,i,122*,0.15*
O=C(Nc1nc2c(s1)CCCC2)c1cccnc1,-12,i,i,i,-0.68,i,x,x
CCCCN(C)Cc1cc(=O)oc2ccc3ccccc3c12,-8,i,-9.3*,i,-0.32,i,120*,0.15*
Cn1c(SCC(=O)Nc2cc(Cl)cc(Cl)c2)nnc1-c1ccc2nonc2c1,-9,i,i,i,0.6,i,x,x
CN(C(=O)Nc1ccc(Cl)cc1Cl)[C@H]1c2cc(Br)ccc2OC[C@H]1CO,-10,i,-8.9*,i,0.02,i,100*,i
Cc1cccc2cc(CN(Cc3ccco3)C(=O)c3ccncc3)c(=O)[nH]c12,-16,i,-22*,i,2.2,i,63*,i
N#CCC(=O)N/N=C/c1cn(Cc2ccccc2C#N)c2ccccc12,1,i,i,i,0,i,x,x
COc1ccccc1CC(=O)N(Cc1ccccc1)c1cccc(C)c1,-11,i,-12*,i,-2,i,103*,0.15*
O=C(Nc1ccccc1O)N1c2ccccc2Sc2ccccc21,-19,i,-10*,i,-0.1,i,103*,i
O=S(=O)(c1cccc(F)c1)N1CCN(c2ncnc3scc(-c4ccc(F)cc4)c23)CC1,-15,i,i,i,1.6,i,x,x
CCCCn1c2c(c(=N)c3c1CCC3)CCC2,x,x,i,x,x,x,x,x

# From PubChem BioAssay
